How the values were obtained:
[1] = Inhibition of recombinant GGTase 2 (unknown origin) by scintillation counting in presence of [3H]GGPP; parameters: species or system Homo sapiens
Procedure, shortened: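 Recombinant GGTase II reaction containing radiolabeled GGPP as prenyl donor, a Rab protein as acceptor substrate, and REP. IC50 obtained from inhibition of transfer.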

RPMI-8226 = test: Cytotoxicity against human multiple myeloma RPMI8226 measured after 24 to 48 hrs by MTT assay; format: functional, cell-based

SMILES | IC50 [1] | IC50 (RPMI-8226)
O=P(O)(O)C(Cc1cn(Cc2ccc3ccccc3c2)nn1)P(=O)(O)O | > 2 mM | > 1 mM
O=P(O)(O)C(Cc1cn(Cc2ccccc2)nn1)P(=O)(O)O | 2 mM | > 1 mM
CC(C)=CCC/C(C)=C/CC/C(C)=C/CCC(C)=CCn1cc(CC(P(=O)(O)O)P(=O)(O)O)nn1 (mixture of isomers) | 0.1 mM | 1 mM
CC(C)=CCC/C(C)=C/CCC(C)=CCn1cc(CC(P(=O)(O)O)P(=O)(O)O)nn1 (mixture of isomers) | 0.65 mM | 0.9 mM
CC(C)=CCCC(C)=CCn1cc(CC(P(=O)(O)O)P(=O)(O)O)nn1 (mixture of isomers) | > 2 mM | > 1 mM
O=P(O)(O)C(O)(Cc1cccnc1)P(=O)(O)O [RISEDRONIC ACID] | > 1 mM | –
